According to ChEMBL document CHEMBL4732146, “Nitric oxide-donating and reactive oxygen species-responsive prochelators based on 8-hydroxyquinoline as anticancer agents” (Eur J Med Chem, 2021):
Calls of active or inactive are those of the source. No cut-off for these calls is given here.

Key:
PC-3 [1] = test: Cytotoxicity against human PC-3 cells assessed as reduction in cell viability measured after 48 hrs in presence of CuCl2 by MTT assay; assay type: functional, cell-based; settings: PC-3, 48 h
In short: (§1)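 Cells seeded 6 × 10⁴ per well, cultured 24 h at 37 °C under 5% CO₂, then exposed to compound for 48 h, with or without 50 µM CuCl₂ or FeCl₃ co-incubation. MTT added for 4 h at 37 °C, formazan dissolved in DMSO, A490 read. IC50 reported as mean (SD), n = 3.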

HeLa [2] = test: Cytotoxicity against human HeLa cells assessed as reduction in cell viability measured after 48 hrs in presence of FeCl3 by MTT assay; assay type: functional, cell-based
MCF7 [3] = test: Cytotoxicity against human MCF7 cells assessed as reduction in cell viability measured after 48 hrs by MTT assay; assay type: functional, cell-based; settings: MCF7, 48 h; in short: as §1
HeLa [4] = test: Cytotoxicity against human HeLa cells assessed as reduction in cell viability measured after 48 hrs by MTT assay; assay type: functional, cell-based
SW1990 [5] = test: Antitumor activity against human SW1990 cells xenografted in Balb/c nude mouse assessed as tumor size at 20 mg/kg, iv administered every 3 days measured after 21 days (reference value: 1.23 +/- 0.25 cm3); assay type: functional; settings: time 21 day
In short: (§2)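 Male BALB/c nude mice, 3–5 weeks old, given 1 × 10⁷ SW1990 cells subcutaneously; when tumors reached about 65 mm³, randomised to groups of eight. Saline vehicle control, dosing intravenously every three days. Tumor size monitored every two days for three weeks; tumors dissected at sacrifice on day 21, volume = d² × D/2 (d smallest, D largest diameter). Mean ± SD.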

HepG2 [6] = test: Cytotoxicity against human HepG2 cells assessed as reduction in cell viability measured after 48 hrs in presence of CuCl2 by MTT assay; assay type: functional, cell-based; settings: HepG2, 48 h; in short: as §1
PC-3 [7] = test: Cytotoxicity against human PC-3 cells assessed as reduction in cell viability measured after 48 hrs in presence of FeCl3 by MTT assay; assay type: functional, cell-based; settings: PC-3, 48 h; in short: as §1
SW1990 [8] = test: Cytotoxicity against human SW1990 cells assessed as reduction in cell viability measured after 48 hrs in presence of CuCl2 by MTT assay; assay type: functional, cell-based; settings: SW1990, 48 h; in short: as §1
SW1990 [9] = test: Antitumor activity against human SW1990 cells xenografted in Balb/c nude mouse assessed as tumor growth inhibition at 20 mg/kg, iv administered every 3 days measured after 21 days relative to control; assay type: functional; settings: 504 h, time 21 day, read-out: TGI; in short: as §2
[10] = Metal chelating activity assessed as compound-Cu2+ complex formation measured after 40 mins by calcein dye based fluorescence assay; settings: dose 10-50 µM
In short: (§3)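 Calcein (10 µM) in 50 mM HEPES was quenched by 10 µM CuCl₂ (or FeCl₃ for the Fe³⁺ arm). Chelator was added from DMSO stock to a final 10 or 50 µM and incubated 40 min at room temperature. Recovery rate was calculated from fluorescence (λex 485 / λem 520 nm); n = 3.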

PANC-1 [11] = test: Cytotoxicity against human PANC-1 cells assessed as reduction in cell viability measured after 48 hrs in presence of CuCl2 by MTT assay; assay type: functional, cell-based; settings: PANC-1, 48 h; in short: as §1
A549 [12] = test: Cytotoxicity against human A549 cells assessed as reduction in cell viability measured after 48 hrs in presence of FeCl3 by MTT assay; assay type: functional, cell-based; settings: A549, 48 h
HCT-116 [13] = test: Cytotoxicity against human HCT-116 cells assessed as reduction in cell viability measured after 48 hrs in presence of FeCl3 by MTT assay; assay type: functional, cell-based; settings: HCT-116, 48 h; in short: as §1
MCF7 [14] = test: Cytotoxicity against human MCF7 cells assessed as reduction in cell viability measured after 48 hrs in presence of FeCl3 by MTT assay; assay type: functional, cell-based; settings: MCF7, 48 h; in short: as §1
MCF7 [15] = test: Cytotoxicity against human MCF7 cells assessed as reduction in cell viability measured after 48 hrs in presence of CuCl2 by MTT assay; assay type: functional, cell-based; settings: MCF7, 48 h; in short: as §1
A549 [16] = test: Cytotoxicity against human A549 cells assessed as reduction in cell viability measured after 48 hrs by MTT assay; assay type: functional, cell-based; settings: A549, 48 h
[17] = Cytotoxicity against human H6C7 cells assessed as reduction in cell viability measured after 48 hrs by MTT assay; assay type: cell-based; settings: H6C7, 48 h; in short: as §1
[18] = Metal chelating activity assessed as compound-Fe3+ complex formation measured after 40 mins by calcein dye based fluorescence assay; settings: dose 10-50 µM; in short: as §3
PC-3 [19] = test: Cytotoxicity against human PC-3 cells assessed as reduction in cell viability measured after 48 hrs by MTT assay; assay type: functional, cell-based; settings: PC-3, 48 h; in short: as §1
SW1990 [20] = test: Induction of apoptosis in human SW1990 cells at 12 uM measured after 24 hrs by Annexin V-FITC/propidium iodide staining based flow cytometry; assay type: functional, cell-based
In short: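 SW1990 cells seeded 5 × 10⁵ per well and grown 24 h, then treated 24 h at 8 or 12 µM. Optional 1 h pretreatment with 20 mM NAC or 50 µM carboxyl-PTIO before 12 µM treatment. Cells stained with annexin V-FITC 15 min and PI 5 min at room temperature in the dark, then analysed by flow cytometry. Mean ± SD, n = 3.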

SW1990 [21] = test: Cytotoxicity against human SW1990 cells assessed as reduction in cell viability measured after 48 hrs in presence of FeCl3 by MTT assay; assay type: functional, cell-based; settings: SW1990, 48 h; in short: as §1
PANC-1 [22] = test: Cytotoxicity against human PANC-1 cells assessed as reduction in cell viability at 20 uM measured after 48 hrs by MTT assay relative to control; assay type: functional
In short: (§4)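 MTT assay with 48 h compound exposure at 10 or 20 µM. Cells seeded 6 × 10⁴ per well and grown 24 h beforehand. MTT 4 h, DMSO solubilisation, A490 read. Percent cell death given as mean ± SD, n = 3.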

HCT-116 [23] = test: Cytotoxicity against human HCT-116 cells assessed as reduction in cell viability measured after 48 hrs in presence of CuCl2 by MTT assay; assay type: functional, cell-based; settings: HCT-116, 48 h; in short: as §1
[24] = Cytotoxicity against human RWPE2 cells assessed as reduction in cell viability measured after 48 hrs by MTT assay; assay type: cell-based; settings: RWPE2, 48 h; in short: as §1
PANC-1 [25] = test: Cytotoxicity against human PANC-1 cells assessed as reduction in cell viability measured after 48 hrs in presence of FeCl3 by MTT assay; assay type: functional, cell-based; settings: PANC-1, 48 h; in short: as §1
HeLa [26] = test: Cytotoxicity against human HeLa cells assessed as reduction in cell viability measured after 48 hrs in presence of CuCl2 by MTT assay; assay type: functional, cell-based
HCT-116 [27] = test: Cytotoxicity against human HCT-116 cells assessed as reduction in cell viability measured after 48 hrs by MTT assay; assay type: functional, cell-based; settings: HCT-116, 48 h; in short: as §1
HepG2 [28] = test: Cytotoxicity against human HepG2 cells assessed as reduction in cell viability measured after 48 hrs by MTT assay; assay type: functional, cell-based; settings: HepG2, 48 h; in short: as §1
A549 [29] = test: Cytotoxicity against human A549 cells assessed as reduction in cell viability measured after 48 hrs in presence of CuCl2 by MTT assay; assay type: functional, cell-based; settings: A549, 48 h
SW1990 [30] = test: Cytotoxicity against human SW1990 cells assessed as reduction in cell viability measured after 48 hrs by MTT assay; assay type: functional, cell-based; settings: SW1990, 48 h; in short: as §1
PANC-1 [31] = test: Cytotoxicity against human PANC-1 cells assessed as reduction in cell viability measured after 48 hrs by MTT assay; assay type: functional, cell-based; settings: PANC-1, 48 h; in short: as §1
HepG2 [32] = test: Cytotoxicity against human HepG2 cells assessed as reduction in cell viability measured after 48 hrs in presence of FeCl3 by MTT assay; assay type: functional, cell-based; settings: HepG2, 48 h; in short: as §1
[33] = Drug metabolism in human SW1990 cells assessed as nitric oxide release at 12 uM measured after 24 hrs by DAF-FM DA probe based flow cytometry; assay type: ADME, cell-based; settings: sw1990, 24 h
In short: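 SW1990 cells at 80% confluence loaded with 5 µM DAF-FM DA for 20 min at 37 °C, rinsed, then incubated with compound. Optional 1 h pretreatment with 50 µM carboxyl-PTIO before 12 µM treatment. Fluorescence read by flow cytometry (ex 495 / em 515 nm). Mean ± SD, n = 3.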

SW1990 [34] = test: Cytotoxicity against human SW1990 cells assessed as reduction in cell viability at 10 to 20 uM measured after 48 hrs by MTT assay; assay type: functional, cell-based; settings: dose 10-20 µM; in short: as §4
HeLa [35] = test: Cytotoxicity against human HeLa cells assessed as reduction in cell viability at 10 to 20 uM measured after 48 hrs by MTT assay; assay type: functional, cell-based; settings: dose 10-20 µM
PANC-1 [36] = test: Cytotoxicity against human PANC-1 cells assessed as reduction in cell viability at 10 uM measured after 48 hrs by MTT assay; assay type: functional, cell-based; in short: as §4
[37] = Drug metabolism in human PANC-1 cells assessed as nitric oxide release at 10 uM measured after 8 hrs by Griess assay; assay type: ADME, cell-based; settings: panc-1, 8 h
In short: (§5)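 Cells exposed 8 h to 10 µM compound. Nitrite measured by Griess reagent kit at 540 nm against a NaNO₂ calibration curve. Mean ± SD, n = 3.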

MCF7 [38] = test: Cytotoxicity against human MCF7 cells assessed as reduction in cell viability at 10 to 20 uM measured after 48 hrs by MTT assay; assay type: functional, cell-based; settings: dose 10-20 µM; in short: as §4
HepG2 [39] = test: Cytotoxicity against human HepG2 cells assessed as reduction in cell viability at 10 to 20 uM measured after 48 hrs by MTT assay; assay type: functional, cell-based; settings: dose 10-20 µM; in short: as §4
[40] = Drug metabolism in human SW1990 cells assessed as nitric oxide release at 10 uM measured after 8 hrs by Griess assay; assay type: ADME, cell-based; settings: sw1990, 8 h; in short: as §5
A549 [41] = test: Cytotoxicity against human A549 cells assessed as reduction in cell viability at 10 to 20 uM measured after 48 hrs by MTT assay; assay type: functional, cell-based; settings: dose 10-20 µM

SMILES | IC50 (PC-3 [1]) | IC50 (HeLa [2]) | IC50 (MCF7 [3]) | IC50 (HeLa [4]) | IC50 (HepG2 [6]) | IC50 (PC-3 [7]) | IC50 (SW1990 [8]) | Activity [10] | IC50 (PANC-1 [11]) | IC50 (A549 [12]) | IC50 (HCT-116 [13]) | IC50 (MCF7 [14]) | IC50 (MCF7 [15]) | IC50 (A549 [16]) | IC50 [17] | Activity [18] | IC50 (PC-3 [19]) | Activity (SW1990 [20]) | IC50 (SW1990 [21]) | Activity (PANC-1 [22]) | also measured
Oc1cccc2cccnc12 [OXYQUINOLINE] | 14.4 µM | > 50 µM | > 50 µM | > 50 µM | 32.1 µM | > 50 µM | 10.2 µM | Dose-dependent effect | 7.43 µM | 32.6 µM | 26.3 µM | > 50 µM | 21.1 µM | 31.2 µM | 20.1 µM | Dose-dependent effect | 32 µM | Active | > 50 µM | 48% | Activity (SW1990 [5]): 0.68 cm3; inhibition in vivo at 20 mg/kg (SW1990 [9]): 44.7%; IC50 (HCT-116 [23]): 7.25 µM; IC50 [24]: 25.6 µM; IC50 (PANC-1 [25]): 30.4 µM; IC50 (HeLa [26]): 35.6 µM; IC50 (HCT-116 [27]): 21.1 µM; IC50 (HepG2 [28]): > 50 µM; IC50 (A549 [29]): 6.58 µM; IC50 (SW1990 [30]): 32.1 µM; IC50 (PANC-1 [31]): 24.5 µM; IC50 (HepG2 [32]): > 50 µM
O=C(NCCCOc1nonc1S(=O)(=O)c1ccccc1)c1ccc2cccc(OCc3ccc(B(O)O)cc3)c2n1 | – | – | – | – | – | – | – | – | – | – | – | – | – | – | – | – | – | Active | – | – | Drug metabolism [33]: Metabolite_Notdetected; Activity (SW1990 [34]): inactive
O=C(NCCCOc1no[n+]([O-])c1S(=O)(=O)c1ccccc1)c1ccc2cccc(O)c2n1 | 5.63 µM | 33.2 µM | 13.4 µM | 28.7 µM | 6.32 µM | 17.1 µM | 1.47 µM | Dose-dependent effect | 0.86 µM | 17.9 µM | 20.1 µM | 18.2 µM | 3.23 µM | 13.8 µM | 9.05 µM | Dose-dependent effect | 11.7 µM | – | 12.1 µM | 75.2% | Activity (HeLa [35]): Active; Activity (PANC-1 [36]): Active; Drug metabolism [37]: Metabolite_Detected; Activity (MCF7 [38]): Active; Activity (HepG2 [39]): Active; Drug metabolism [40]: Metabolite_Detected; IC50 (HCT-116 [23]): 5.2 µM; IC50 [24]: 8.77 µM; IC50 (PANC-1 [25]): 13.9 µM; IC50 (HeLa [26]): 9.56 µM; Activity (A549 [41]): Active; IC50 (HCT-116 [27]): 14.6 µM; IC50 (HepG2 [28]): 17.9 µM; IC50 (A549 [29]): 4.68 µM; IC50 (SW1990 [30]): 9.24 µM; IC50 (PANC-1 [31]): 7.54 µM; IC50 (HepG2 [32]): 22.4 µM
